According to ChEMBL document CHEMBL3600378 (J Med Chem, 2015):
pEC50: −log10 of the molar value.

Legend:
[1] = target: Beta-3 adrenergic receptor (Homo sapiens, UniProt P13945); assay: Agonist activity at human recombinant beta3-adrenergic receptor expressed in CHO cells assessed as increase of cAMP level after 30 mins; assay type: functional, cell-based
Rattus norvegicus [2] = assay: Cardiotoxicity in anesthetized Sprague-Dawley rat assessed as increase in mean blood pressure at 3 mg/kg, iv measured for 30 mins relative to control; assay type: toxicity, organism-based; conditions: in vivo, 0.5 h
In short: (§1)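 Male Sprague-Dawley rats (200-300 g) were anesthetized with sodium pentobarbital (50 mg/kg i.p. plus 25 mg/kg s.c.). The compound was injected via the cannulated left femoral vein once BP and HR were stable, and HR and MBP were recorded for 30 min. Results are the maximum % increase or decrease from baseline, as mean ± SEM. Where given, silodosin (0.01 mg/kg iv) preceded the compound.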

[3] = target: T1, Alpha-1B adrenergic receptor (Homo sapiens, UniProt P35368); assay: Agonist activity at human alpha1B-adrenergic receptor
T1 sequence (P35368 whole entry): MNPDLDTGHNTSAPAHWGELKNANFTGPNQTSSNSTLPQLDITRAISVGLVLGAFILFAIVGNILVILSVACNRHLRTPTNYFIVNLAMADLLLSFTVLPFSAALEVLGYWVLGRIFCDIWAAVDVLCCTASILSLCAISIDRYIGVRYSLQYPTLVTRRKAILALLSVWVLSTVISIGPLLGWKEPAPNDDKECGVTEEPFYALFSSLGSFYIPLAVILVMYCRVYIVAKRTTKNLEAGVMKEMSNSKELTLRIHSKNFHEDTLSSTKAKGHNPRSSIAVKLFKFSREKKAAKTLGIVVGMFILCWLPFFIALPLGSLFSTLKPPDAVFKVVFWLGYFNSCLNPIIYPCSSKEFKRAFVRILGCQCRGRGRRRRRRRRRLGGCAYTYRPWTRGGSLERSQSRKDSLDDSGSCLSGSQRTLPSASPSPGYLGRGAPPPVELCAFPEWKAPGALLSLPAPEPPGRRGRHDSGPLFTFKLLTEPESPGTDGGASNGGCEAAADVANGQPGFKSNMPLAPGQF

Rattus norvegicus [4] = assay: Cardiotoxicity in anesthetized Sprague-Dawley rat assessed as decrease in heart rate at 3 mg/kg, iv measured for 30 mins relative to control; assay type: toxicity, organism-based; design: scale not given: the % may be the effect or the level left; conditions: in vivo, 0.5 h; in short: as §1
[5] = target: Beta-2 adrenergic receptor (Homo sapiens, UniProt P07550); assay: Agonist activity at human beta2-adrenergic receptor expressed in CHO cells assessed as increase of cAMP level after 30 mins; assay type: functional, cell-based
Beta-2 adrenergic receptor, sequence (P07550 whole entry): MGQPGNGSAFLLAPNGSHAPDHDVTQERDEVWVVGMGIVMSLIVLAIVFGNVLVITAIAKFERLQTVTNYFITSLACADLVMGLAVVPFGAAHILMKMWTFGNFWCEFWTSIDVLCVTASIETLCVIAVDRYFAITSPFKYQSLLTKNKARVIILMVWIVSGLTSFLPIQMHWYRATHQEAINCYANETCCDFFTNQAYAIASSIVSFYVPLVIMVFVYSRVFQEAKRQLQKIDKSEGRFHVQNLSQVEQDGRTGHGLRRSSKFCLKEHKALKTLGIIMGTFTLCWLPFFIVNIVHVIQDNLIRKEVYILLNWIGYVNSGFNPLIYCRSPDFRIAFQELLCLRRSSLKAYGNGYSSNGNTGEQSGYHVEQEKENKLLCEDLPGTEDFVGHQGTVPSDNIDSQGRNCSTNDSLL
In short: (§2)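 Stably transfected CHO cells expressing human β1, β2 or β3 or marmoset β3 receptor were grown in Ham's F-12 with 10% FBS and geneticin, seeded at 2×10⁴ cells/well and grown about 20 h. Cells spent 15 min serum-free, then 30 min with compound in medium containing HEPES and isobutylmethylxanthine. Lysate cAMP was measured by kit. […] EC50 is the half-maximal concentration for each compound.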

[6] = target: Beta-1 adrenergic receptor (Homo sapiens, UniProt P08588); assay: Intrinsic activity at human beta1-adrenergic receptor expressed in CHO cells assessed as increase of cAMP level after 30 mins relative to isoproterenol; assay type: functional, cell-based; in short: as §2
Beta-1 adrenergic receptor, sequence (P08588 whole entry, looked up): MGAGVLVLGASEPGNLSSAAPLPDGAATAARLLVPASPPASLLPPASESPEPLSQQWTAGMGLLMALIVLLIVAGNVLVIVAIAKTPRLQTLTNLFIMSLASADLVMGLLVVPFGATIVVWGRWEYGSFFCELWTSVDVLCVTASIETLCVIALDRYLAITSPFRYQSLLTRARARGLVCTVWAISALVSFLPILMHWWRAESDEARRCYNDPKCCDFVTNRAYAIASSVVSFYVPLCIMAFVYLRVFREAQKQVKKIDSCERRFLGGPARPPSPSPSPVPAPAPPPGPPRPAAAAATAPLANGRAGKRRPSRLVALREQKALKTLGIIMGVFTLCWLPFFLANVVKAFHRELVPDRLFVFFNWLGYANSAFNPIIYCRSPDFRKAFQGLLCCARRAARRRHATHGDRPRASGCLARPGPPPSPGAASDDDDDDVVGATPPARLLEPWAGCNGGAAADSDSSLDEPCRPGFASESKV

Rattus norvegicus [7] = assay: Cardiotoxicity in anesthetized Sprague-Dawley rat assessed as increase in heart rate at 3 mg/kg, iv measured for 30 mins relative to control; assay type: toxicity, organism-based; conditions: in vivo, 0.5 h; in short: as §1
[8] = target: T2, Alpha-1A adrenergic receptor (Homo sapiens, UniProt P35348); assay: Agonist activity at human alpha1A-adrenergic receptor expressed in HEK293 cells assessed as calcium flux by fluorescence assay; assay type: functional, cell-based
T2 sequence (P35348 whole entry): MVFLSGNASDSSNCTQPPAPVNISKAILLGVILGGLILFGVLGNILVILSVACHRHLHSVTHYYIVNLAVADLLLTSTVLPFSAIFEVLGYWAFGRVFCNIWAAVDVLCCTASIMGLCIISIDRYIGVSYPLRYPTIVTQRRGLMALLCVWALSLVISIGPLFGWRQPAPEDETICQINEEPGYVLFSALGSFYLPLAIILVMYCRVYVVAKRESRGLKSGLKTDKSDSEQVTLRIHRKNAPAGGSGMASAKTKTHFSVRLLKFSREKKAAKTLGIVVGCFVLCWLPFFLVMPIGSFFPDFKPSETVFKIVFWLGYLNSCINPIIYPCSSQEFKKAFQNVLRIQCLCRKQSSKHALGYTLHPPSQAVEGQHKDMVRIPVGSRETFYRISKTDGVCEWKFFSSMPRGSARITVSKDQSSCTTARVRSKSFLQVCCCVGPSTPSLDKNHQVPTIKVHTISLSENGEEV

[9] = target: T3, Alpha-1D adrenergic receptor (Homo sapiens, UniProt P25100); assay: Agonist activity at human alpha1D-adrenergic receptor
T3 sequence (P25100 whole entry): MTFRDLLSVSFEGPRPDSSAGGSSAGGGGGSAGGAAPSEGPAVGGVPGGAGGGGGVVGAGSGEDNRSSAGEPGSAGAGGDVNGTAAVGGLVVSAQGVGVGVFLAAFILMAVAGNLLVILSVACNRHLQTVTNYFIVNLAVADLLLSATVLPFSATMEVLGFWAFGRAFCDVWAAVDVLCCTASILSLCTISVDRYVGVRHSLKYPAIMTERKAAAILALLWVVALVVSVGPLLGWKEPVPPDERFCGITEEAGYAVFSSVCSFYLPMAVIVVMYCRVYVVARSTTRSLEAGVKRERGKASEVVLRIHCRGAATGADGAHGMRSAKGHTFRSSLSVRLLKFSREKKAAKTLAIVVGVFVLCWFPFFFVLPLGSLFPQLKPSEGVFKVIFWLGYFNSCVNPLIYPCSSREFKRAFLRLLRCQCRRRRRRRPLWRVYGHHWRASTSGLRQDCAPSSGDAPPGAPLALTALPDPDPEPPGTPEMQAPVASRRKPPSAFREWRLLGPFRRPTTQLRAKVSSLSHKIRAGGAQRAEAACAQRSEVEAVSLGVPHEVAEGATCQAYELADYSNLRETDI

Rattus norvegicus [10] = assay: Cardiotoxicity in anesthetized Sprague-Dawley rat assessed as decrease in mean blood pressure at 3 mg/kg, iv measured for 30 mins relative to control; assay type: toxicity, organism-based; design: scale not given: the % may be the effect or the level left; conditions: in vivo, 0.5 h; in short: as §1

Beta-3 adrenergic receptor, sequence (P13945 whole entry): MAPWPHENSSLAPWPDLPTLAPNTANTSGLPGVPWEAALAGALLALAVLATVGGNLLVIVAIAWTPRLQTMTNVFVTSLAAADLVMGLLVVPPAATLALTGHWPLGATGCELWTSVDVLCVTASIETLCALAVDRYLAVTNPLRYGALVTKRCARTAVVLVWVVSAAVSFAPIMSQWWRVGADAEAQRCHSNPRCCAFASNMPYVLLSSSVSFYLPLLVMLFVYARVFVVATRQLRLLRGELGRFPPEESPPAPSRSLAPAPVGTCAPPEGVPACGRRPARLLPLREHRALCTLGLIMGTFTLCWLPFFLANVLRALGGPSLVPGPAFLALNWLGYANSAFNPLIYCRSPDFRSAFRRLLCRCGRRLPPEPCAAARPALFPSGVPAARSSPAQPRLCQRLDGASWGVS

pEC50 [1]: 7.68
pEC50 [3]: < 5.00
pEC50 [5]: < 5.00
Intrinsic activity [6]: 6%
pEC50 [8]: 6.66
pEC50 [9]: < 5.00
SMILES: Cc1n[nH]c2cc(OCCNC[C@H](O)c3cccc(NS(C)(=O)=O)c3)ccc12
Activity (Rattus norvegicus [2]): 24.2%
Activity (Rattus norvegicus [4]): 8.8%
Activity (Rattus norvegicus [7]): 7.9%
Activity (Rattus norvegicus [10]): 8.5%
